Reference: ChEMBL document CHEMBL1131108, “Phenothiazine inhibitors of trypanothione reductase as potential antitrypanosomal and antileishmanial drugs” (J Med Chem, 1998)

Tests used:
[1] = system: Trypanosoma brucei; experiment: Effective dose against Trypanosoma brucei) bloodstream form trypomastigotes in HMI-9 medium; details: read-out: ED50 (the source's name)
[2] = species: Mus musculus; experiment: Effective dose against […]; Toxic to the macrophages; type: functional
[3] = molecular target: T1, Trypanothione reductase (Trypanosoma cruzi, UniProt P28593); experiment: Inhibitory activity against recombinant Trypanosoma cruzi (Trypanosoma cruzi) Trypanothione reductase; details: read-out: I50
T1 sequence (P28593 whole entry): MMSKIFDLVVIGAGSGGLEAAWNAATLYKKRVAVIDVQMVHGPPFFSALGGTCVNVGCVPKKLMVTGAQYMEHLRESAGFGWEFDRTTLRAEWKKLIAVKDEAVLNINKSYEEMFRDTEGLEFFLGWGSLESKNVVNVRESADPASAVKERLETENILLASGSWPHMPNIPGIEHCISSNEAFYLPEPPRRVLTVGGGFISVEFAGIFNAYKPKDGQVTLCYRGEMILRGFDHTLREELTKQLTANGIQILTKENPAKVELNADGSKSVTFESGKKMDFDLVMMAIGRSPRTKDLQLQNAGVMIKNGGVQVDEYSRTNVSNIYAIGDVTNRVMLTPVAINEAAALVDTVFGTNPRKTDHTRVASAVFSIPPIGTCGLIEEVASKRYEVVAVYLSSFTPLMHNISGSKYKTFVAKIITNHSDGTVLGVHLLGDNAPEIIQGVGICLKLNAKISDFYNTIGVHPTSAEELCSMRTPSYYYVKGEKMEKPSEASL
Outline: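 Recombinant T. cruzi TR, overexpressed in E. coli JM109 and homogeneous by SDS-PAGE, was used at about 0.3 µg/mL. Assay at 25 °C in 0.02 M HEPES pH 7.25 with 0.15 M KCl, 1 mM EDTA, 0.12 mM trypanothione disulfide and 0.1 mM NADPH, read at 340 nm. I50 came from nonlinear least-squares fitting of velocity versus inhibitor concentration using the linear competitive inhibition equation.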

[4] = species: Mus musculus; experiment: Effective dose against Leishmania donovani (Leishmania donovani) amastigotes in mouse peritoneal macrophages; type: functional; details: read-out: ED50 (the source's name)
Outline: (§1)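 Mouse peritoneal macrophages kept on chamber slides in RPMI 1640 with 10% heat-inactivated foetal calf serum, 37 °C, 5% CO2, and infected with L. donovani MHOM/ET/69/L82 amastigotes taken from infected hamster spleens. After 24 h, compounds were added in a 3-fold dilution series in quadruplicate for 5 days. Slides were methanol-fixed and Giemsa-stained, then scored for the proportion of infected macrophages.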

[5] = species: Mus musculus; experiment: Effective dose against Leishmania donovani (Leishmania donovani) amastigotes in mouse peritoneal macrophages; Toxic to the macrophages; type: functional, organism-based
Outline: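 Mouse peritoneal macrophages in RPMI 1640 + 10% heat-inactivated FCS, 37 °C, 5% CO2, infected with L. donovani (MHOM/ET/69/L82) amastigotes from infected hamster spleens. Compounds added 24 h post-infection in 3-fold dilutions, quadruplicate, for 5 days. Slides methanol-fixed, Giemsa-stained; proportion of infected macrophages scored.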

[6] = species: Mus musculus; experiment: Effective dose against Trypanosoma cruzi (Trypanosoma cruzi) trypomastigotes in mouse peritoneal macrophages; Toxic to the macrophages; type: functional, organism-based
Outline: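 T. cruzi (MHOM/BR/00/Y) trypomastigotes from infected L6 rat myoblast cultures infect mouse peritoneal macrophages at 5 parasites:1 macrophage, 37 °C, 5% CO2/air. Compounds in fresh medium 24 h post-infection, 3-fold dilutions, quadruplicate, 3 days. Cultures fixed, Giemsa-stained; proportion of infected macrophages scored.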

[7] = species: Mus musculus; experiment: Effective dose against Trypanosoma cruzi (Trypanosoma cruzi) trypomastigotes in mouse peritoneal macrophages; type: functional; details: read-out: ED50 (the source's name)
[8] = molecular target: T2, Glutathione reductase, mitochondrial (Homo sapiens, UniProt P00390); experiment: Inhibitory activity against human erythrocyte glutathione reductase; '*' indicates No inhibition
T2 sequence (P00390 whole entry): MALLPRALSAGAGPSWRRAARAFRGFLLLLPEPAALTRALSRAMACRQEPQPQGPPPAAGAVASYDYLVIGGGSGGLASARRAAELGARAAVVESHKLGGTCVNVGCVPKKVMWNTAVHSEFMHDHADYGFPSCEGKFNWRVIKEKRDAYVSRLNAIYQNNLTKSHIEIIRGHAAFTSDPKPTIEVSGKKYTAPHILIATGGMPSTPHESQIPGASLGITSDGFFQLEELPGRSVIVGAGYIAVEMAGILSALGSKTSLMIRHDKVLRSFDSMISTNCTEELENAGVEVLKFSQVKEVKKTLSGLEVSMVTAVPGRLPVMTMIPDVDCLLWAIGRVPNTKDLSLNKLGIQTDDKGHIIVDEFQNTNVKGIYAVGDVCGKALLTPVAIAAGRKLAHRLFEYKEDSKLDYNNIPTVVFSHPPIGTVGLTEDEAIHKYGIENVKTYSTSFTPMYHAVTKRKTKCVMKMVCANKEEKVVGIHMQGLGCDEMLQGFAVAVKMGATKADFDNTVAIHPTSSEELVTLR
Outline: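 Enzyme was isolated from human erythrocytes and assayed spectrophotometrically at 340 nm under literature conditions. Compounds were tested up to 1 mM, or 0.1 mM where solubility was limited.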

[9] = system: Trypanosoma brucei; experiment: Effective dose against Trypanosoma brucei) bloodstream form trypomastigotes; details: read-out: ED50 (the source's name)
[10] = species: Mus musculus; experiment: Effective dose against Trypanosoma […]) trypomastigotes in mouse peritoneal macrophages; type: functional; details: read-out: ED50 (the source's name)
[11] = species: Mus musculus; experiment: Effective dose against Trypanosoma cruzi (Trypanosoma cruzi) trypomastigotes in mouse peritoneal macrophages; Range is 10-30 uM; type: functional; details: read-out: ED50 (the source's name)
[12] = molecular target: T1, Trypanothione reductase; experiment: Inhibitory activity against recombinant Trypanosoma cruzi (Trypanosoma cruzi) Trypanothione reductase (linear competitive type)
[13] = species: Mus musculus; experiment: Effective dose against Trypanosoma uM; type: functional
[14] = species: Mus musculus; experiment: Effective dose against Leishmania donovani (Leishmania donovani) amastigotes in mouse peritoneal macrophages; Range is 10-30 uM; type: functional; details: read-out: ED50 (the source's name)
Outline: as §1

[15] = system: Trypanosoma brucei; experiment: Effective dose against Trypanosoma brucei) bloodstream form trypomastigotes; <3, >1; details: read-out: ED50 (the source's name)
[16] = molecular target: T1, Trypanothione reductase; experiment: Inhibitory activity against recombinant Trypanosoma cruzi (Trypanosoma cruzi) Trypanothione reductase; No inhibition at 1000 uM

Row | Structure (SMILES) | IC50 [3] [µM] | EC50 [4] [µM] | EC50 [7] [µM] | I50 [8] | further results
1 | O=C(CCC(=O)N1c2ccccc2Sc2ccc(Cl)cc21)NNc1ccccc1 | 151 | 34.2 |  |  | EC50 [1]: 15.2 µM; ED50 [2]: Toxic
2 | CC(=O)c1ccc2c(c1)N(CCCN(C)C)c1ccccc1S2 [ACEPROMAZINE] | 502 |  |  |  | EC50 [1]: 6.42 µM; ED50 [5]: Toxic; ED50 [6]: Toxic
3 | N=C(N)CCN1c2ccccc2Sc2ccc(Cl)cc21 | 307 |  |  |  | 
4 | CCN(CC)CCCCCC(=O)N1c2ccccc2Sc2ccc(Cl)cc21 | 457 |  |  |  | 
5 | CN(C)CCCN1c2ccccc2Sc2c(Cl)cccc21 | 765 | 48.4 | 29.5 | Not Active | EC50 [9]: 3.01 µM
6 | C/C(=N/OCc1ccccc1)c1ccc2c(c1)N(CCCN(C)C)c1ccccc1S2 | 204 | 16.5 | > 30 |  | EC50 [10]: 1.56 µM
7 | CC(=O)N1c2ccccc2Sc2ccc(C(=O)CCl)cc21 | 436 |  |  |  | 
8 | CN(C)CCCN1c2ccccc2Sc2ccc(C(=O)O)cc21 | 3910 |  |  | Not Active | 
9 | C/C(=N\OCc1ccccc1)c1ccc2c(c1)N(CCCN(C)C)c1cc(Cl)ccc1S2 | 199 | 6.78 | > 30 |  | EC50 [10]: 3.5 µM
10 | CNCCCN1c2ccccc2Sc2ccccc21 | 1030 |  |  | Not Active | 
11 | CCN(CC)CCN1c2ccccc2Sc2ccc(Cl)cc21 | 81.3 |  |  | Not Active | 
12 | O=C(CBr)N1c2ccccc2Sc2ccc(Cl)cc21 | 251 | 5.97 |  |  | EC50 [1]: 0.97 µM; EC50 [11]: 10 µM
13 | CN(C)CCN1c2ccccc2Sc2ccc(Cl)cc21 [CHOLRPHENETHAZINE] | 150 |  |  | Not Active | 
14 | CCCC(=O)N1c2ccccc2Sc2ccc(Cl)cc21 | 95 | > 30 | > 30 |  | EC50 [1]: > 30 µM
15 | NCCCN1c2ccccc2Sc2ccccc21 | 1410 | 3.3 | 54.9 | Not Active | EC50 [9]: 3.83 µM
16 | CCCCCC(=O)c1ccc2c(c1)N(CCCN(C)C)c1ccccc1S2 | 171 |  |  |  | EC50 [1]: > 30 µM
17 | CC(=O)c1ccc2c(c1)N(C(C)=O)c1cc(C(C)=O)ccc1S2 | 49.1 | > 30 | > 30 |  | EC50 [1]: > 30 µM
18 | CC(CN(C)C)CN1c2ccccc2Sc2ccccc21 (stereo not given) [METHYLPROMAZINE] | 249 |  |  | Not Active | Ki [12]: 127 µM
19 | CC(=O)c1ccc2c(c1)N(CCCN(C)C)c1cc(Cl)ccc1S2 | 175 | 12.1 | > 30 |  | EC50 [1]: 1.29 µM
20 | CN1CCN(CCCN2c3ccccc3Sc3ccc(C(F)(F)F)cc32)CC1 [TRIFLUOPERAZINE] | 72 |  |  | Not Active | Ki [12]: 23 µM
21 | O=C(O)CCC(=O)N1c2ccccc2Sc2ccc(Cl)cc21 | 1480 |  |  |  | 
22 | CC(CN1c2ccccc2Sc2ccccc21)N(C)C (stereo not given) [PROMETHAZINE] | 271 |  |  | Not Active | Ki [12]: 216 µM
23 | CN(C)CCCN1c2ccccc2[S+]([O-])c2ccc(Cl)cc21 (stereo not given) [CHLOROPROMAZINE SULFOXIDE] | 76.6 |  |  | Not Active | 
24 | CC(=O)c1ccc2c(c1)N(C(C)=O)c1ccccc1S2 | 2810 |  |  | Not Active | 
25 | CN(C)CCCN1c2ccccc2Sc2ccc(C(N)=O)cc21 | 458 |  |  | Not Active | 
26 | CN(C)CCCN1c2ccccc2Sc2ccccc21 [PROMAZINE] | 108 |  |  | Not Active | Ki [12]: 59.1 µM

Row | Structure (SMILES) | IC50 [3] [µM] | EC50 [4] [µM] | EC50 [7] [µM] | I50 [8] | further results
27 | CO/N=C(/C)c1ccc2c(c1)N(CCCN(C)C)c1ccccc1S2 | 351 | > 30 | > 30 |  | ED50 [13]: 10 µM
28 | O=C(CCl)N1c2ccccc2Sc2ccc(Cl)cc21 | 862 |  |  |  | 
29 | O=C(CNc1ccccc1)N1c2ccccc2Sc2ccc(Cl)cc21 | 256 |  |  |  | 
30 | CN(C)CCCN1c2ccccc2Sc2ccc(/C=N/O)cc21 | 145 | > 30 |  |  | EC50 [1]: 7.35 µM; EC50 [11]: 10 µM
31 | N=C(N)CCN1c2ccccc2Sc2ccccc21 | 992 |  |  |  | 
32 | CN(C)CCCN1c2ccccc2Sc2ccc(COc3ccc(C(C)(C)C)cc3)cc21 | 161 | > 30 | > 30 | Not Active | EC50 [9]: > 30 µM
33 | CN(C)C(C)(C)CN1c2ccccc2Sc2ccccc21 | 1180 |  |  | Not Active | 
34 | CC(=O)c1ccc2c(c1)N(C(C)=O)c1cc(Cl)ccc1S2 | 402 | > 30 | > 30 |  | EC50 [1]: > 30 µM
35 | CCCC(=O)c1ccc2c(c1)N(CCCN(C)C)c1ccccc1S2 | 301 |  | > 30 |  | EC50 [1]: 3.26 µM; EC50 [14]: 10 µM
36 | O=C(CCC(=O)N1c2ccccc2Sc2ccc(Cl)cc21)NCc1ccccc1 | 188 | > 30 | > 30 |  | EC50 [1]: > 30 µM
37 | CN(C)CCCN1c2ccccc2Sc2ccc(C(F)(F)F)cc21 [TRIFLUPROMAZINE] | 110 |  |  | Not Active | EC50 [9]: 3.2 µM; Ki [12]: 30.2 µM
38 | COC(=O)c1ccc2c(c1)N(CCCN(C)C)c1ccccc1S2 | 348 |  |  | Not Active | 
39 | CN(C)CCCN1c2ccccc2Sc2ccc(CO)cc21 | 1190 |  |  | Not Active | 
40 | NCCCN1c2ccccc2Sc2ccc(Cl)cc21 [NOR2-CHLORPROMAZINE] | 139 | 10 | 5.9 | Not Active | EC50 [15]: < 3 µM
41 | CCN(CC)CCCC(=O)N1c2ccccc2Sc2ccc(Cl)cc21 | 320 |  |  |  | 
42 | CCC(=O)c1ccc2c(c1)N(CCCN(C)C)c1ccccc1S2 | 357 | > 30 | > 30 |  | EC50 [1]: 10.1 µM
43 | CCN(CC)CCC(=O)N1c2ccccc2Sc2ccc(Cl)cc21 [CHLORACYZINE] | 802 |  |  |  | 
44 | CCN(CC)CC(=O)N1c2ccccc2Sc2ccc(Cl)cc21 | 829 |  |  |  | 
45 | c1ccc2c(c1)Nc1ccccc1S2 [PHENOTHIAZINE] |  |  |  |  | I50 [16]: No inhibition
46 | OCCN1CCN(CCCN2c3ccccc3Sc3ccc(C(F)(F)F)cc32)CC1 [FLUPHENAZINE] | 73.7 | > 30 | > 30 | Not Active | EC50 [9]: > 30 µM; Ki [12]: 21.2 µM
47 | CNCCCN1c2ccccc2Sc2ccc(Cl)cc21 [NOR1-CHLORPROMAZINE] | 126 |  |  | Not Active | 
48 | CCCN1CCN(CCCN2c3ccccc3Sc3ccc(Cl)cc32)CC1 | 95.5 |  |  | Not Active | Ki [12]: 18.7 µM
49 | CN(C)CCCN1c2ccccc2Sc2ccc(Cl)cc21 [CHLORPROMAZINE] | 35.4 | 4.9 | > 10 | Not Active | EC50 [9]: 3.69 µM; Ki [12]: 10.8 µM
50 | CC(=O)c1ccc2c(c1)N(CCCN(C)C)c1cc(C(C)=O)ccc1S2 | 472 | > 30 | > 30 |  | ED50 [13]: 10 µM
51 | CN(C)CCCN1c2ccccc2Sc2ccc(CN)cc21 | 219 |  |  |  | EC50 [1]: 0.37 µM; ED50 [5]: Toxic; ED50 [6]: Toxic
